Here are results for 3 compounds from ChEMBL document CHEMBL2311329, “Synthesis and biological evaluation of a folate-targeted rhaponticin conjugate” (Bioorg Med Chem, 2013).

One may read the half-life as the time in which the quantity being followed falls by half. Low values mean rapid decline, high ones slow decline. As usually defined, the IC50 is the point on the concentration scale where inhibition reaches its midpoint.

The subject of one data set is KB. The data set is described as follows: Antitumor activity against FR-positive human KB cells assessed as decrease in cell viability measured after 48 hrs by MTT proliferation assay. The class given is functional, cell-based. The method, boiled down: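 Cells kept in folate-free RPMI with 10% heat-inactivated FCS. Seeded at 1.0 × 10^4 cells/well and left to adhere overnight. Medium then replaced with drug at 0.1–500 nM, with or without 0.01 mM FA competitor, for 48 h at 37 °C. MTT added for 3 h, formazan dissolved in DMSO, A570 read against a no-MTT baseline. Viability given as % of control; 5 repeats.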
For orientation: Tetrazolium dyes change colour on reduction, which living cells bring about.

A short description of data set [1]: Half life in human serum at 37 degC. In kind it is ADME, cell-free. The method, boiled down: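 Compound added to human serum at a final 200 µM and held at 37 °C in a water bath for up to 24 h. Samples taken at 1–3, 5, 8, 12, 18 and 24 h (n = 3). Compound recovered by solid-phase extraction after adding 6 M guanidine (pH 7.4), then measured by HPLC as % recovery.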

Another data set concerns M109. Kind of data set: In vivo antitumor activity against FR-positive mouse M109 cells implanted in Balb/c mouse assessed as decrease in tumor volume at 2 umol/kg, iv treated 33 days after implantation for TIW 3 week schedule. The class given is functional, organism-based.
A further data set relates to Mus musculus. Kind of data set: Toxicity in FR-positive human KB cells implanted Balb/c mouse assessed as gross toxicity at 2 umol/kg, iv TIW 2 week schedule. The class given is organism-based. The settings on record: in vivo, 336 h. The method, boiled down: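 Female Balb/c mice, 6–7 weeks old, on folate-free diet. 1 × 10^6 KB cells injected into the dorsal subcutis. Dosing began at tumor volumes of 50–110 mm³: 2 µmol/kg iv, three times a week for 2 weeks, alone or with 40-fold excess FA; PBS for controls. Caliper volumes (0.5 × L × W²) every 2–3 days; body weight followed. n = 5 per cohort.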

SMILES strings stand for the structures. Calls of active or inactive are those of the source. The rule behind the calls is not given here.

Take `COc1ccc(/C=C/c2cc(O)cc(O[C@@H]3O[C@H](CNC(=O)OCCSSc4ccccn4)[C@@H](O)[C@H](O)[C@H]3O)c2)cc1O`: in the data set on KB, the inhibition entry is “Active”.
Consider `COc1ccc(/C=C/c2cc(O)cc(O[C@@H]3O[C@H](CN)[C@@H](O)[C@H](O)[C@H]3O)c2)cc1O`, for which, in the data set with KB, the inhibition result was “Active”.
Consider `COc1ccc(/C=C/c2cc(O)cc(O[C@@H]3O[C@H](CO)[C@@H](O)[C@H](O)[C@H]3O)c2)cc1O` [RHAPONTIN], for which the half-life in data set [1] is 210 min. In the data set on KB, the IC50 was 34 nM. Besides, the inhibition entry with M109 was “Active”. Moreover, the Activity entry with Mus musculus is recorded as “Toxic”.
